UBC13 inh: blocks human UBC13 polyubiquitin chain formation; TR-FRET; inhibition, % at 20 µM; actives 0.47% (n = 330,000); AID 485273; in the data active = inhibition above about 45%, passing the limit was not always enough
ALR H2O2 inh: inhibitors of human sulfhydryl oxidase ALR; P55789; purified ALR, DTT oxidation, H2O2 HRP-luminol luminescence; inhibition, % (concentration not given with the values); actives 3.8% (n = 290,000); AID 485317;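 active = mean replicate inhibition above about 79%, with every replicate also reaching it, limit read from the data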
UBC9 SUMO inh: inhibitors of human SUMOylation (UBC9); P63279; HTRF SUMOylation assay, SAE1/SAE2 + UBC9, in vitro; inhibition, % at 35 µM; actives 0.36% (n = 290,000); AID 2006; in the data active = inhibition above about 50%, passing the limit was not always enough
Target sequence (P63279 whole entry, looked up): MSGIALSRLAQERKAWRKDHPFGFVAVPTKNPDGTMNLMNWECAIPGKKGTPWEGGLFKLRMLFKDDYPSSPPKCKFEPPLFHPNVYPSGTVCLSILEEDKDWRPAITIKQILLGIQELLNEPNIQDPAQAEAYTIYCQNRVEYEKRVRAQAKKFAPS
Rin1-Abl PPI inh: human Rin1-Abl interaction inhibition; TR-FRET Rin1/Abl binding, biochemical; inhibition, % at 7.35 µM; actives 0.4% (n = 360,000); in the data active = inhibition above about 5%, passing the limit was not always enough
RBBP9 inhibitor: human RBBP9 hydrolase inhibition. recombinant RBBP9, FP-Rh probe fluorescence polarization. actives 0.2% (n = 220,000). inhibition, % at 7.94 µM. O75884;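 active = inhibition above the campaign mean of all tested compounds plus 3 SD, cut at about 14% in these data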;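 note: plate controls were DMSO wells with RBBP9 for no effect and wells lacking RBBP9 protein for full effect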
Target sequence (O75884 whole entry, looked up): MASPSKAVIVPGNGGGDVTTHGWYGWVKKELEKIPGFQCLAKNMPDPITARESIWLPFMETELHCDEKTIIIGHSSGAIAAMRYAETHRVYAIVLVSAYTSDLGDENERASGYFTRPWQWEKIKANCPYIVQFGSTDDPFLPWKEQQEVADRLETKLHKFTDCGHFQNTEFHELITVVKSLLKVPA
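Assay system: recombinant human RBBP9; Reagent: Serine-hydrolase probe FP-Rh, 375 nM pre-mixing; Doses: 7.94 µM single dose, 0.794% DMSO; Incubation: 30 min then 45 min, 25 °C; Detection: fluorescence polarization (mP), excitation 525 nm, emission 598 nm; Evaluation: percent inhibition from mP, scaled between DMSO and no-protein wells.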
PREPL inh: human PREPL enzyme inhibition | Q4J6C6 | recombinant PREPL, fluorescence polarization activity-based probe | inhibition, % at 5.96 µM | actives 0.68% (n = 320,000) | AID 2751; in the data active = inhibition above about 43%;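 note: 0% = enzyme with DMSO and 100% = wells lacking enzyme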
Active calls of the source: *. Shown are actives, neighbours in structure and some others; about 4.3% of the full set was active somewhere.

For COc1ccc(N2CCN(C3CCCN(C(=O)CSC)C3)CC2)cc1 (centres undefined) the results were UBC13 inh 2, UBC9 SUMO inh -7, Rin1-Abl PPI inh -2 and PREPL inh 10.
`CCOc1ccc(Br)cc1S(=O)(=O)Nc1cccc(S(=O)(=O)N2CCOCC2)c1` gave Rin1-Abl PPI inh 4.
For CN(CC1COc2ccccc2O1)C(=O)c1ccc(N(C)C)cc1 (centres undefined) the results were UBC13 inh -7, ALR H2O2 inh 89*, UBC9 SUMO inh 16, Rin1-Abl PPI inh -2, RBBP9 inhibitor -8 and PREPL inh 29.
Screening Nc1cc(=O)nc(SCC(=O)Nc2cccc3ccccc23)n1CCc1ccccc1 returned UBC13 inh 3, ALR H2O2 inh 98*, UBC9 SUMO inh 16, Rin1-Abl PPI inh -2, RBBP9 inhibitor -14 and PREPL inh -61.
COCCNC(=O)c1onc(CSc2cc(C)cc(C)c2)c1C(=O)O was read as UBC13 inh -3, ALR H2O2 inh 42, UBC9 SUMO inh -2, Rin1-Abl PPI inh 2, RBBP9 inhibitor -11 and PREPL inh -2.
For COc1ccc(CNC(=O)CN(C(=O)c2csnn2)c2cccc(C(C)=O)c2)cc1 the results were UBC13 inh 2, ALR H2O2 inh -14, UBC9 SUMO inh 7, Rin1-Abl PPI inh -5 and PREPL inh -3.
Screening Oc1c(Cl)cc(Cl)cc1CNn1cnnc1 returned UBC13 inh -12, UBC9 SUMO inh 16, Rin1-Abl PPI inh -2, RBBP9 inhibitor -3 and PREPL inh -4.
`CCc1ccc(-c2nc(CS(=O)CC(=O)NCCCN3CCOCC3)c(C)o2)cc1` (centres undefined) gave UBC13 inh -2, ALR H2O2 inh 100*, UBC9 SUMO inh 7, Rin1-Abl PPI inh 0 and PREPL inh 11.
CC1(C(=O)NC2CCCC2)CCC(=O)N1C1CCN(Cc2ccccc2)CC1 (centres undefined) was read as Rin1-Abl PPI inh 0.
For CCn1c(N)c(C(=O)NCCCOC)sc1=S the results were UBC13 inh -21, ALR H2O2 inh 99*, UBC9 SUMO inh 22, Rin1-Abl PPI inh -3, RBBP9 inhibitor -5 and PREPL inh -7.
Screening Cn1c(N)nc2nc[nH]c2c1=S returned Rin1-Abl PPI inh 2.
`CCOC(=O)c1c(-c2cccc(C)c2)csc1NC(=O)C1CC=CCC1C(=O)O` (centres undefined) gave UBC13 inh -8, ALR H2O2 inh 98*, UBC9 SUMO inh 36, Rin1-Abl PPI inh 2, RBBP9 inhibitor -2 and PREPL inh -6.
`CCN(CC)CCCn1c2c(c(SCC(=O)Nc3ccc(F)c(F)c3)nc1=O)CCC2` gave UBC13 inh -3, ALR H2O2 inh 98*, Rin1-Abl PPI inh -1 and PREPL inh 15.
`CCCc1nnc(NC(=O)C23CC4CC(CC(C4)C2)C3)s1` gave UBC13 inh -1, ALR H2O2 inh -4, UBC9 SUMO inh -10 and Rin1-Abl PPI inh 2.
C/C(=N/NC(=O)Cc1c(C)[nH][nH]c1=O)c1ccc(O)cc1 was read as UBC13 inh 14, ALR H2O2 inh 98*, UBC9 SUMO inh 10, Rin1-Abl PPI inh -1, RBBP9 inhibitor -2 and PREPL inh -7.
For CN(CCOc1ccccc1)C(=O)C1CCC(=O)N(CCN2CCOCC2)C1 (centres undefined) the results were UBC13 inh 2, UBC9 SUMO inh -7, Rin1-Abl PPI inh 1 and PREPL inh 19.
`Cc1ccc(NCC(O)C(O)C(O)CO)c(N=Nc2ccccc2)c1C` (centres undefined) gave UBC13 inh -220, ALR H2O2 inh 99*, UBC9 SUMO inh -23, Rin1-Abl PPI inh -5, RBBP9 inhibitor 4 and PREPL inh 11.
CC(=O)CSc1nc2ccc(Nc3nc(N4CCOCC4)nc(N4CCOCC4)n3)cc2s1 was read as UBC13 inh -8, ALR H2O2 inh 99*, UBC9 SUMO inh 9, Rin1-Abl PPI inh -2, RBBP9 inhibitor 0 and PREPL inh 19.
For O=C1NC(Cc2ccccc2)C(=O)N1Cc1ccccc1 (centres undefined) the results were Rin1-Abl PPI inh 3.
`CC(C)(C)c1nnc2sc(SCC(=O)c3cccs3)nn2c1=O` gave UBC13 inh -1, ALR H2O2 inh 98*, UBC9 SUMO inh 20, Rin1-Abl PPI inh -2, RBBP9 inhibitor -4 and PREPL inh 4.

Compound activity as filed in PubChem.
